Measurements published in ChEMBL document CHEMBL1145815, “SYNOPSIS: SYNthesize and OPtimize System in Silico” (J Med Chem, 2003).

Legend:
[1] = system: MT4; experiment: Logarithm of cytotoxic concentration that causes half of the cells to die in mock-infected MT-4 cell cultures; format: functional, Homo sapiens
How it was run: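 Mock-infected MT-4 cell cultures exposed to compound; viability read spectrophotometrically as mitochondrial dehydrogenase reduction of yellow MTT to blue formazan in metabolically active cells. CC50 taken as the concentration killing half the cells, run alongside HIV-infected cultures.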

[2] = Logarithm of inhibitory concentration against HIV-induced cytopathogenicity in MT-4 cell cultures; format: functional, cell-based; conditions: Human immunodeficiency virus 1, MT4
How it was run: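 Protection of MT-4 cell cultures against HIV-induced cytopathogenicity. Reduction of yellow MTT to blue formazan by mitochondrial dehydrogenases of metabolically active cells is read spectrophotometrically in HIV- and mock-infected cultures. IC50 is the concentration giving 50% protection against HIV-induced cytopathogenicity. CC50 is the concentration killing half the cells in mock-infected cultures.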

| SMILES | pCC50 [1] | IC50 [2] [µM] |
| --- | --- | --- |
| CC(NCCc1cccs1)c1cc(C#N)ccc1O (centres undefined) | <4 | > 100 |
| O=C1NCCCC1C(=O)NNC(=S)Nc1cc(Cl)cc(Cl)c1 (centres undefined) | 4.3 | > 50.1 |
| COC(C/N=C(\S)Nc1c(Br)cc(Cl)cc1Br)OC | <4 | 25.1 |
| CSc1cccnc1C(=O)NCc1ccc(N)cc1 | <4 | 39.8 |
| N#Cc1ccc(O)c(NC(=O)Nc2cccc(F)c2)c1 | <4 | > 100 |
| COc1cccc(CC/N=C(\S)Nc2ccc(C#N)cc2)c1 | 4.3 | 1.58 |
| NC(=O)N/N=C\c1cc(Cl)ccc1Nc1cccc(Cl)c1 | <4 | 2.51 |
| CC(Nc1ncccc1C(N)=O)c1cccc(Cl)c1 (centres undefined) | <4 | 12.6 |
| CCCc1cc(O)nc(SCC(C)(C)c2ccccc2)n1 | <4.3 | 15.8 |
| S=C(NCc1ccc(Cl)c(Cl)c1)Nc1cccnc1 | 4.4 | > 39.8 |
| CC(C)n1c(O)nnc1Sc1cccc(C(F)(F)F)c1 | <4 | 79.4 |
| CC(C)(C)c1nc(COc2ccc(C(N)=O)c(O)c2)no1 | <4 | > 100 |
| O=C(N/N=C(\S)Nc1cc(Cl)cc(Cl)c1)c1ccccc1F | 5.1 | > 7.94 |
| O=C(Cc1ccc(I)cc1)Nc1ncccc1O | <4 | > 100 |
| NC(=O)N/N=C\c1ccccc1NCc1ccccn1 | <4 | 6.31 |
| Oc1cc(O)cc(CNc2cc(Cl)c(Cl)c(Cl)c2)c1 | 4.3 | > 50.1 |
| O=C(Nc1cccnc1)Nc1nc(Cl)ccc1Cl | <4 | 31.6 |
